# High-throughput results (PubChem)
# Apaf1 activ: activates human Apaf-1 apoptosome | O14727 | Apaf-1 apoptosome caspase-3 activation, DEVD-Rh110 fluorescence; hits give low values | activity change, negative = activation, % at 20 µM | 330,000 compounds, 0.31% hits | AID 489031;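 active = activity change at or below -40% at 20 µM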
#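 Material: reconstituted apoptosome of Apaf-1, cytochrome c, caspase-9, procaspase-3; times: 30 min preincubation, 50 min reaction, room temperature; measured by: fluorescence, 540 nm emission, 480 nm excitation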
# Rh110 act interf: Rh110 signal interference in Apaf-1 activator counter-screen; AID 504616; shares compounds with Apaf1 activ; fluorescence interference (activity change), % at 20 µM, hits read low; 980 tested, under 10 active; Rh110 fluorescence interference, quenched caspase reaction, Ex480/Em540;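 active = mean activity change at or below -40% when tested at 20 µM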
# Apaf-1 act conf: confirmation of human Apaf-1 activators. reconstituted apoptosome caspase-3 activity, DEVD-Rh110 fluorescence; hits give low values. AID 504617. activity change, negative = activation, % at 20 µM. shares compounds with Apaf1 activ. 980 compounds, 5% hits;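 active = mean activity change at or below -40%, meaning activation of 40% or more, at 20 µM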
# Apaf1 act interf: Apaf-1 activator counter-screen fluorescence artifact; shares compounds with Apaf1 activ; 55 tested, under 10 active; EC50, µM; AID 588592; fluorescence interference counterscreen, Apaf-1 activator assay; call rule not given here
# The depositor's hits bear a star; x = no result given; + = active, no number. The list is a sample of the results.
SMILES,Apaf1 activ,Rh110 act interf,Apaf-1 act conf,others
O=C(O)c1ccc(N2C(=O)/C(=C/c3ccc(-c4ccc([N+](=O)[O-])cc4)o3)C=C2c2ccccc2)cc1,52,x,x,
Cc1cc(NC(=O)c2cccc(S(=O)(=O)N3CCOCC3)c2)no1,-50*,2,9,
Cc1cc(C)c(C(N)=O)c(Nc2cccc3ccccc23)n1,96,x,x,
Nc1ccc2nn(-c3ccc(F)cc3)nc2c1,88,x,x,
COc1ccc(OCc2cc(C(=O)N3CCSCC3)no2)c(Cl)c1,-153*,7,13,
O=C(O)c1cc([N+](=O)[O-])ccc1NCCc1ccccc1,-97*,-2,18,
COC1=C(N)C(=O)c2nc(-c3nc(C(=O)O)c(C)c(-c4ccc(OC)c(OC)c4O)c3N)ccc2C1=O,84,x,x,
CCOC(=O)N1CCc2c(sc3c2C(=O)NC(c2ccccc2)N3)C1 (configuration not stated),81,x,x,
CC(=O)c1ccc(N2CCN(C(=O)CCN3C(=S)NC(C)(C)CC3C)CC2)cc1 (configuration not stated),-139*,7,16,
C#CCOCCOCCOCCNc1nc(N2CCN(C(=O)[C@H](CCCCN)n3cc([C@@H](N)[C@H](C)CC)nn3)CC2)nc(N2CCN(C(=O)[C@H](CCC(=O)O)n3cc([C@@H](N)CCCCN)nn3)CC2)n1,47,x,x,
Cc1cc(C)c2sc(N(CCCN(C)C)C(=O)c3ccc(S(=O)(=O)N(C)C4CCCCC4)cc3)nc2c1,40,x,x,
Cc1nn(Cc2c(F)c(F)c(F)c(F)c2F)c(C)c1NC(=O)c1ccc(COc2ccc(Cl)cc2Cl)o1,46,x,x,
COc1ccc(O[C@H]2C=C[C@@H](c3ccccc3)O[C@@H]2CO/N=C(\C)CCN2CCc3nc(-c4ccccc4)c(-c4ccccc4)cc3C2)cc1,48,x,x,
CC(C)(C)OC(=O)[C@H](Cc1ccccc1)NC(=O)c1nc[nH]c1C(=O)N[C@@H](CCCCN)C(=O)OC(C)(C)C,51,x,x,
N/C(=N\OC(=O)c1ccc(Cl)cc1Cl)c1cccnc1,76,x,x,
Cc1cc2nc(SCC(=O)Nc3nonc3C)c3c(c2cc1C)CCCC3,-48*,5,16,
COc1ccc2c(c1)OC[C@H]1[C@H]2N2C(=O)c3cc(OC)c(OC)cc3NC(=O)[C@@]2(C)[C@H]1c1ccccc1,-143*,6,12,
CCc1cc2c(SCC(=O)N3CC(=O)Nc4ccccc43)ncnc2s1,55,x,x,
C[C@@H](CSc1ccc(Br)cc1)CN1CC[C@H](NC(=O)OCc2ccccc2)CCC1=O,40,x,x,
CC(C)C(=O)NC(c1cccs1)c1cc([N+](=O)[O-])c2cccnc2c1O (configuration not stated),68,x,x,
CC(C)CC(=O)NC(=S)Nc1ccccc1F,-80*,-7,11,
CCc1nnc(NC(=O)c2ccc(S(=O)(=O)N3CCCCC3)cc2)s1,55,x,x,
COc1cc(NCCCCCCCN)c2ncccc2c1,95,x,x,
CCN(CC)CCNC(=O)c1ccc(NC(C)=O)cc1,-2,x,x,
CCC(C(=O)NCc1ccco1)n1nc(C)c2c(C)n(-c3ccccc3)nc2c1=O (configuration not stated),-86*,2,13,
SMILES,Apaf1 activ,Rh110 act interf,Apaf-1 act conf,others
O=[N+]([O-])c1cccnc1SCc1ccccc1,-514*,10,9,
Cc1cc(/C=C\c2ccc3cc(N(C)C)ccc3[n+]2C)c(C)n1-c1ccccc1,43,x,x,
COc1ccc(/C=N/Nc2cc(N(C)C)nc(N(C)C)n2)cc1,97,x,x,
CC(=O)N1CCc2c(sc(NC(=O)C3CC3)c2-c2nc3ccccc3s2)C1,72,x,x,
CCOc1ccc(NC(=S)Nc2cccc3cnccc23)cc1,96,x,x,
CCOC(=O)C1=C(COCCN)NC(C)=C(C(=O)OC)C1c1ccccc1Cl (configuration not stated),40,x,x,
C#CCOCCOCCOCCNc1nc(N2CCOCC2)nc(N2CCN(C(=O)[C@H](CCCCN)n3cc(CN)nn3)CC2)n1,49,x,x,
CCOC(=O)CC1C(=O)NCCN1C(=O)c1sc2ccccc2c1Cl (configuration not stated),-260*,-2,12,
Cc1ccc(-n2c(N)c(C(=O)Nc3c(C)n(C)n(-c4ccccc4)c3=O)c3nc4ccccc4nc32)cc1C,42,x,x,
COc1cc(O)c(NC(C)=O)c2nonc12,87,x,x,
CCC1CCCCN1CCCNC(=O)CC1Oc2ccc(C)cc2NC1=O (configuration not stated),-93*,8,11,
Cc1c(CCOC(=O)C2C3CC4CC(C3)CC2C4)sc[n+]1CC(=O)c1ccc(Br)cc1 (configuration not stated),50,x,x,
Cc1ccc(-c2nn3c(C)nnc3c3ccccc23)cc1S(=O)(=O)NCc1ccco1,44,x,x,
N#C/C(=C/c1ccc(N2CCOCC2)o1)c1ccc(Br)cc1,-109*,-2,19,
CC1CCCCC1NS(=O)(=O)c1ccc(S(=O)(=O)N2CCN(CCC#N)CC2)cc1 (configuration not stated),-65*,1,9,
c1ccc(C(c2nnnn2C2CCCCC2)N2CCc3ccccc3C2)nc1 (configuration not stated),64,x,x,
COc1ccc(NC(=O)CC2Nc3cccc4cccc(c34)NC2=O)cc1 (configuration not stated),94,x,x,
